Data: ChEMBL document CHEMBL3243974, “Cyclic analogues of luteinizing hormone-releasing hormone with significant biological activities” (1978)

Tests used:
Type in all cases: functional
Rattus norvegicus [1] = organism: Rattus norvegicus; test: Stimulation of luteinizing hormone release in ovariectomized rat assessed as serum luteinizing hormone level at 250 ng pretreated with estrogen and progesterone by radioimmunoassay relative to control
Summary of the method: (§1)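 Ovariectomized rats pretreated with estrogen and progesterone, then given peptide at two doses (250 and 1000 ng). Saline alone and synthetic LH-RH at 2.5 and 10 ng served as comparators. Serum LH was measured by radioimmunoassay and reported in ng/mL ± SE.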

Rattus norvegicus [2] = organism: Rattus norvegicus; test: Stimulation of luteinizing hormone release in ovariectomized rat at 1000 ng pretreated with estrogen and progesterone by radioimmunoassay relative to LH-RH
Summary of the method: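 Ovariectomized rats primed with estrogen and progesterone received peptide at 250 and 1000 ng, with saline and synthetic LH-RH (2.5 and 10 ng) as references. Serum LH was measured by radioimmunoassay. Activity is expressed as % of synthetic LH-RH (taken as 100) with 95% confidence limits.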

Rattus norvegicus [3] = organism: Rattus norvegicus; test: Stimulation of luteinizing hormone release in ovariectomized rat assessed as serum luteinizing hormone level at 1000 ng pretreated with estrogen and progesterone by radioimmunoassay relative to control; summary of the method: as §1

Compound	Activity (Rattus norvegicus [1])	Activity (Rattus norvegicus [2])	Activity (Rattus norvegicus [3])
CC(C)C[C@H](NC(=O)[C@@H](C)NC(=O)[C@H](Cc1ccc(O)cc1)NC(=O)[C@H](CO)NC(=O)[C@H](Cc1c[nH]c2ccccc12)NC(=O)[C@H](Cc1cnc[nH]1)NC(=O)CCN)C(=O)N[C@@H](CCCNC(=N)N)C(=O)N1CCC[C@H]1C(=O)NCC(=O)O	80.74 ng/mL	<0.01%	65.69 ng/mL
CC(C)C[C@@H]1NC(=O)[C@@H](C)NC(=O)[C@H](Cc2ccc(O)cc2)NC(=O)[C@H](CO)NC(=O)[C@H](Cc2c[nH]c3ccccc23)NC(=O)[C@H](Cc2cnc[nH]2)NC(=O)CCNC(=O)CNC(=O)[C@@H]2CCCN2C(=O)[C@H](CCCNC(=N)N)NC1=O	206.67 ng/mL	1.2%	364.59 ng/mL
CC(C)C[C@@H]1NC(=O)[C@@H](C)NC(=O)[C@H](Cc2ccc(O)cc2)NC(=O)[C@H](CO)NC(=O)[C@H](Cc2c[nH]c3ccccc23)NC(=O)[C@H](Cc2cnc[nH]2)NC(=O)CCCCCNC(=O)CNC(=O)[C@@H]2CCCN2C(=O)[C@H](CCCNC(=N)N)NC1=O	151.02 ng/mL	0.65%	315.81 ng/mL
